Experiment [1] concerns the target T1, Cyclin-G-associated kinase (Homo sapiens) (UniProt O14976).
T1 sequence (whole entry): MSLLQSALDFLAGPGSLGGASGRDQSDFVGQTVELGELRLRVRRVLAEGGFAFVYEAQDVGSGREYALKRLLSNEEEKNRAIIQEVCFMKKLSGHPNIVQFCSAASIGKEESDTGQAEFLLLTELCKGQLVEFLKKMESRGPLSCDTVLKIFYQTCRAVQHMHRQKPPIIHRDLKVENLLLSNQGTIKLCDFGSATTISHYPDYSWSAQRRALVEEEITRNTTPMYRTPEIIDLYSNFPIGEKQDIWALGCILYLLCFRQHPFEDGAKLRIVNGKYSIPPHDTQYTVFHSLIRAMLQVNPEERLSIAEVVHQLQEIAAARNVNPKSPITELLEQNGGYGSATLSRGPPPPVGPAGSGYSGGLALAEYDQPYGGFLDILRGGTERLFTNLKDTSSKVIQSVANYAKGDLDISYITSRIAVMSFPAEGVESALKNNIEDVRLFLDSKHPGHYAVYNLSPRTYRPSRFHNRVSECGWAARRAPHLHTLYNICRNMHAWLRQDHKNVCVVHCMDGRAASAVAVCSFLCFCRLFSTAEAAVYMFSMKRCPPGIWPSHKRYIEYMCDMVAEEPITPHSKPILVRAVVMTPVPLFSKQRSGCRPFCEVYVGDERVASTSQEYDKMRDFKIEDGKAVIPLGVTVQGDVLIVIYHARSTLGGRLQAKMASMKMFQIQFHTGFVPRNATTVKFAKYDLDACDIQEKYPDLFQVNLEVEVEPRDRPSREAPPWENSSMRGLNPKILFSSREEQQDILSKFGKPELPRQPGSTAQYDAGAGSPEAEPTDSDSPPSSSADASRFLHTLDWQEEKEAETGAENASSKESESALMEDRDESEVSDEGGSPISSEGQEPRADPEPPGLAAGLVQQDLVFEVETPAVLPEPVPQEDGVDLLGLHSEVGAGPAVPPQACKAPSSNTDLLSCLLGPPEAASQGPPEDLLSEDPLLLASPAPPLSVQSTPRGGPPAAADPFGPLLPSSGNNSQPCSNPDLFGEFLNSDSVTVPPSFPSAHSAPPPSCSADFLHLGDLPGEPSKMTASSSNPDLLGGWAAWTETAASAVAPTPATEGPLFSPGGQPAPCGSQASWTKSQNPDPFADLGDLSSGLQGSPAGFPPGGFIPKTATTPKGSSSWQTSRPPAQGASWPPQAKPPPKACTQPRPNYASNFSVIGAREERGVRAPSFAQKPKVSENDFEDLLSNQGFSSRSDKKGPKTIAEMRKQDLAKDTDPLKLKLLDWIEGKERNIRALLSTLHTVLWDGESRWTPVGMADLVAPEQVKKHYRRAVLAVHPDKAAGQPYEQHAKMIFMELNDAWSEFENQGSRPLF
The experiment can be described thus: Inhibition of GAK at 1 uM. An outline of the steps:
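Single-concentration screen on the Ambit KINOMEscan platform, run against a panel of 250–400 kinases. Per-kinase inhibition was also summarized as S(90), the fraction of kinases inhibited by more than 90%.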

The target in experiment [2] is T2, Ephrin type-A receptor 3 (Homo sapiens) (UniProt P29320).
T2 sequence (whole entry): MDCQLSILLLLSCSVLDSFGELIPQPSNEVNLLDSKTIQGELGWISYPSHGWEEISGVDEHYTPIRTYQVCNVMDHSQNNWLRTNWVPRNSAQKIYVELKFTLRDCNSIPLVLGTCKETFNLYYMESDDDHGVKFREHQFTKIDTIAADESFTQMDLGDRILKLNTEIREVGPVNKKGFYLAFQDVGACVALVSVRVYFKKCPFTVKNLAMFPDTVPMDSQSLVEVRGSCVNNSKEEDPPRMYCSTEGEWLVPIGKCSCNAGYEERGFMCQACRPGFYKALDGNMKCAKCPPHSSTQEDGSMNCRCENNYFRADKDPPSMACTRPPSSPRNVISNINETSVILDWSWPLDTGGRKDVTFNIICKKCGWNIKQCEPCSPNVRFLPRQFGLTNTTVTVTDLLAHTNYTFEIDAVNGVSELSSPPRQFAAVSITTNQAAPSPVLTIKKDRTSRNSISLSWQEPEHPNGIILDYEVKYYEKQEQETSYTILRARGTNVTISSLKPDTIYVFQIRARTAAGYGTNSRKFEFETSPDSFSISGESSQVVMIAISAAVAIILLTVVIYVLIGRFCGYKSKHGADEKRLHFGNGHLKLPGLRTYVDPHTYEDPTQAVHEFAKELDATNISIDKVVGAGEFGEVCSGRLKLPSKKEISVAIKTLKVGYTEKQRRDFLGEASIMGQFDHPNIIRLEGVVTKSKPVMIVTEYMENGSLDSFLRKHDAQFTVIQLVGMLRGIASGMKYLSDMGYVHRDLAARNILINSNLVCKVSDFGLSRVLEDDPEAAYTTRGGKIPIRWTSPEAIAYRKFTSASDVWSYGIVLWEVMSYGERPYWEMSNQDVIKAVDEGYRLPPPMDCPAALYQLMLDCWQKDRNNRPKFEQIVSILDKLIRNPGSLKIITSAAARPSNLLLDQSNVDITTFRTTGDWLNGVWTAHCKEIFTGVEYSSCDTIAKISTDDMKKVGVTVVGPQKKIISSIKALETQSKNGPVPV
Briefly: Inhibition of EPHA3 at 1 uM. An outline of the steps: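 Single-concentration screen using Ambit Bioscience KINOMEscan technology across a panel of 250–400 kinases. Per-kinase inhibition from this screen was summarized as S(90), the fraction of kinases inhibited by more than 90%.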

For experiment [3], the target named is T3, Phosphatidylinositol 5-phosphate 4-kinase type-2 beta (Homo sapiens) (UniProt P78356).
T3 sequence (whole entry): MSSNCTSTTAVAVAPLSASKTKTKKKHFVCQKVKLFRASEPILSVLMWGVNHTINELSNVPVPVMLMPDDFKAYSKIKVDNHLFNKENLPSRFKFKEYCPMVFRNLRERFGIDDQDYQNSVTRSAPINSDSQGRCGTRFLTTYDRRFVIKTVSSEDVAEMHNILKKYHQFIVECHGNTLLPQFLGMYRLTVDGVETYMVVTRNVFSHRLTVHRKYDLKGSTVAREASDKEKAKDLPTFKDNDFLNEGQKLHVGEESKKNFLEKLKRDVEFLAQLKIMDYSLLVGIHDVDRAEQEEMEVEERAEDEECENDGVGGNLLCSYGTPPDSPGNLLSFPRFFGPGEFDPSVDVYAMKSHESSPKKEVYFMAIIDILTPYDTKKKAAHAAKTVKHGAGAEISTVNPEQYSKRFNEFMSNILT
Briefly: Inhibition of PIP5K2B at 1 uM.

Molecules are shown by their SMILES.

For `FC(F)(F)c1ccc(Cl)cc1CN1CCNc2ncc(-c3ccnc(N4CCNCC4)c3)cc21`, the inhibition in experiment [1], in experiment [2] and in experiment [3] was less than 50% in each case.

With `CN1CCN(c2ccc(-c3cnc4c(c3)N(Cc3cc(F)ccc3F)CCN4)cn2)CC1`, the inhibition in experiment [1], in experiment [2] and in experiment [3] was less than 50% in each case.

Regarding `CN1CCN(c2ccc(-c3cnc4c(c3)N(Cc3cc(Cl)ccc3Cl)CCN4)cn2)CC1`, the inhibition in experiment [1], in experiment [2] and in experiment [3] was less than 50% throughout.

Turning to `O=C(O)c1ccc(-c2cnc3c(c2)N(Cc2cc(Cl)ccc2C(F)(F)F)CCN3)cc1`, the inhibition (as a rule, the percentage by which the read-out fell short of the control) was 66.5% in experiment [1], less than 50% in experiment [2] and less than 50% in experiment [3].

As for `CN1CCN(c2ccc(-c3cnc4c(c3)N(Cc3cc(Cl)ccc3C(F)(F)F)CCN4)cn2)CC1`, the inhibition in experiment [1], in experiment [2] and in experiment [3] was less than 50% in each case.

As for `COC1CCN(C(=O)c2ccc(-c3cnc4c(c3)N(Cc3cc(Cl)ccc3C(F)(F)F)CCN4)cc2)CC1`, the inhibition in experiment [1], in experiment [2] and in experiment [3] was less than 50% throughout.

Take `O=C(c1ccc(-c2cnc3c(c2)N(Cc2cc(Cl)ccc2C(F)(F)F)CCN3)cc1)N1CCC(N2CCCC2)CC1`: the inhibition in experiment [1], in experiment [2] and in experiment [3] was less than 50% in each case.

With `CN1CCN(c2ccc(-c3cnc4c(c3)N(Cc3c(F)ccc(F)c3Cl)CCN4)cn2)CC1`, the inhibition in experiment [1], in experiment [2] and in experiment [3] was less than 50% throughout.

Regarding `O=C(c1ccc(-c2cnc3c(c2)N(Cc2cc(Cl)ccc2C(F)(F)F)CCN3)cc1)N1CCCCC1`, the inhibition in experiment [1], in experiment [2] and in experiment [3] was less than 50% throughout.

Take `CC(=O)N1CCN(c2cc(-c3cnc4c(c3)N(Cc3cc(Cl)ccc3C(F)(F)F)CCN4)ccn2)CC1`: the inhibition in experiment [1], in experiment [2] and in experiment [3] was less than 50% throughout.

(Values after ChEMBL document CHEMBL1165965, “Synthesis and structure-activity relationships of 1,2,3,4-tetrahydropyrido[2,3-b]pyrazines as potent and selective inhibitors of the anaplastic lymphoma kinase” (Bioorg Med Chem, 2010).)
